The values that follow come from ChEMBL document CHEMBL4145460, “Discovery of novel high potent and cellular active ADC type PTP1B inhibitors with selectivity over TC-PTP via modification interacting with C site” (Eur J Med Chem, 2018).

In assay [1] the target is T1, Tyrosine-protein phosphatase non-receptor type 2 (Homo sapiens, UniProt P17706).
T1 sequence (P17706 whole entry): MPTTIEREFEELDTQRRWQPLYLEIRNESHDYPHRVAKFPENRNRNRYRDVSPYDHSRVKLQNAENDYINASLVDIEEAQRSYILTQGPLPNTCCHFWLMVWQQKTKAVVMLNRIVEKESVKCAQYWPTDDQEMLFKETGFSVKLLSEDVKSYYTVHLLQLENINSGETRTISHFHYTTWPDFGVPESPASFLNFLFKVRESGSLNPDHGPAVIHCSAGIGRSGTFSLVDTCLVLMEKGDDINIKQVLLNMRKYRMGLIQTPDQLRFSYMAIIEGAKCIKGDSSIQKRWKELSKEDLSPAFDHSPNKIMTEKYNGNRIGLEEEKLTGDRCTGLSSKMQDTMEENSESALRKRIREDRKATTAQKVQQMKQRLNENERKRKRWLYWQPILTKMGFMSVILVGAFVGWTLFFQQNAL
Briefly: Inhibition of human TCPTP using pNNP as substrate after 30 mins.

The target in assay [2] is T2, Tyrosine-protein phosphatase non-receptor type 11 (Homo sapiens) (UniProt Q06124).
T2 sequence (whole entry): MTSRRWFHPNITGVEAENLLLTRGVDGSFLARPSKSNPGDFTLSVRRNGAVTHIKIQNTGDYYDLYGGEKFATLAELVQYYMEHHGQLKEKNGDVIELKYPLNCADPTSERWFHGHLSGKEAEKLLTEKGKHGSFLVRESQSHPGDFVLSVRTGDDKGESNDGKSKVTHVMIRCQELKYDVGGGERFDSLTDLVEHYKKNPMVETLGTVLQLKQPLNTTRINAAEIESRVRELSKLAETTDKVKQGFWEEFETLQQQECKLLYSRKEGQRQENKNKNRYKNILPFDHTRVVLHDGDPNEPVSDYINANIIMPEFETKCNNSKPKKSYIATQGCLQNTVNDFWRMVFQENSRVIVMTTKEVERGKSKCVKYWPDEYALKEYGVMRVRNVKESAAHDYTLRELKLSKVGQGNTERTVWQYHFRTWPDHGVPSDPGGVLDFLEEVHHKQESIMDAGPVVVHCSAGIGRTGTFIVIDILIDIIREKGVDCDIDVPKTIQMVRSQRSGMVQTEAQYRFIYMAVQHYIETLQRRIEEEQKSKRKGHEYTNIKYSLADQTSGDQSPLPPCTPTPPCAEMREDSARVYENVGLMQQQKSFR
The experiment in a line: Inhibition of human GST-tagged SHP2 ([…] residues) expressed in Escherichia coli BL21-CondenPlus (DE3) at 25 uM using pNNP as substrate relative to control.

Assay [3] concerns the target T3, Tyrosine-protein phosphatase non-receptor type 1 (Homo sapiens, UniProt P18031).
T3 sequence (P18031 whole entry): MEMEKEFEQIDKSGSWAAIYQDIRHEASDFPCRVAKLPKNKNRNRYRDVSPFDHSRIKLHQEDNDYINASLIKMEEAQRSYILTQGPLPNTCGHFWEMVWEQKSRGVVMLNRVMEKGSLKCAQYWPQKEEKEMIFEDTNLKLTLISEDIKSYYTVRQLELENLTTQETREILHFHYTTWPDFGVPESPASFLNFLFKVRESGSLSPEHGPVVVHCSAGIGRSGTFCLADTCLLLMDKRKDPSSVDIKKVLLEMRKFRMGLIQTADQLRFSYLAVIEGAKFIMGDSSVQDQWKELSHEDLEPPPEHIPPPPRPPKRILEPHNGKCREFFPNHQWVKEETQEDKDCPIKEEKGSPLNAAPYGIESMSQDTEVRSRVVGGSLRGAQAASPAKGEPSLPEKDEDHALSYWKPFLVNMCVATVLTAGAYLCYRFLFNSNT
Briefly: Inhibition of recombinant human PTP1B using pNNP as substrate after 30 mins.

The target of assay [4] is T4, Receptor-type tyrosine-protein phosphatase F (Homo sapiens, UniProt P10586). The experiment in a line: Inhibition of human GST-tagged LAR D1 (1275 to 1613 residues) expressed in Escherichia coli BL21-CondenPlus (DE3) at 25 uM using pNNP as substrate relative to control.
For the next assay, the species on record is Homo sapiens. Briefly: Selective ratio of IC50 for human TCPTP to IC50 for recombinant human PTP1B. The essentials:
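Ratio of TCPTP IC50 to PTP1B IC50. Both measured with the same pNPP assay: 2 mM pNPP, pH 6.5 with DTT and EDTA, 30 min at 37 °C, NaOH stop, A405, logit-derived IC50.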

For assay [5], the target named is T5, Tyrosine-protein phosphatase non-receptor type 6 (Homo sapiens, UniProt P29350). The experiment in a line: Inhibition of human GST-tagged SHP1 (244 to 570 residues) expressed in Escherichia coli BL21-CondenPlus (DE3) using pNNP as substrate.
Assay [6] deals with T6, Tyrosine-protein phosphatase non-receptor type 11 (Homo sapiens, UniProt Q06124).
T6 sequence (Q06124 whole entry): T2 sequence (whole entry)
The experiment in a line: Inhibition of human GST-tagged SHP2 ([…] residues) expressed in Escherichia coli BL21-CondenPlus (DE3) using pNNP as substrate.

Assay [7] has as its target T4, Receptor-type tyrosine-protein phosphatase F. Briefly: Inhibition of human GST-tagged LAR D1 (1275 to 1613 residues) expressed in Escherichia coli BL21-CondenPlus (DE3) using pNNP as substrate.
For assay [8], the system named is L6. The experiment in a line: Antidiabetic activity in rat L6 cells assessed as increase in insulin-stimulated 2-NBDG uptake at 0.5 uM after 30 mins by fluorescent assay relative to control. Format: functional. The essentials: (§1)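 Differentiated L6 myotubes rinsed with warm PBS, serum-starved (serum-free DMEM 3 h, 37 °C; figure legend says 2 h), then exposed to compound at […] for 4 h. Insulin 10 nM for 10 min at 37 °C in Krebs-Ringer phosphate buffer pH 7.4, then 2-NBDG added. Uptake read after 30 min by fluorescence at ex 485/em 535 nm. Background from cells with drug but no 2-NBDG. n = 3, mean ± SEM.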

The subject of assay [9] is L6. The experiment in a line: Antidiabetic activity in rat L6 cells assessed as increase in insulin-stimulated 2-NBDG uptake at 10 uM after 30 mins by fluorescent assay relative to control. In kind it is functional. An outline of the steps:
as §1

Assay [10] has as its system L6. Briefly: Antidiabetic activity in rat L6 cells assessed as increase in insulin-stimulated 2-NBDG uptake at 2.5 uM after 30 mins by fluorescent assay relative to control. Format: functional. An outline of the steps:
as §1

In assay [11] the target is T5, Tyrosine-protein phosphatase non-receptor type 6. Briefly: Inhibition of human GST-tagged SHP1 (244 to 570 residues) expressed in Escherichia coli BL21-CondenPlus (DE3) at 25 uM using pNNP as substrate relative to control.
Assay [12] concerns the target T7, Tyrosine-protein phosphatase non-receptor type 1 (Homo sapiens) (UniProt P18031).
T7 sequence (whole entry): T3 sequence (P18031 whole entry)
Briefly: Inhibition of recombinant human PTP1B at 25 uM using pNNP as substrate after 30 mins relative to control. The essentials: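 Recombinant PTP1B, 30 nM, with 2 mM pNPP, 1 mM dithiothreitol and 1 mM EDTA at pH 6.5. Compounds delivered from DMSO. Incubated 30 min at 37 °C, stopped with 2.5 M NaOH, pNP read at 405 nm.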

T5 sequence (P29350 whole entry, the tested form may be a part): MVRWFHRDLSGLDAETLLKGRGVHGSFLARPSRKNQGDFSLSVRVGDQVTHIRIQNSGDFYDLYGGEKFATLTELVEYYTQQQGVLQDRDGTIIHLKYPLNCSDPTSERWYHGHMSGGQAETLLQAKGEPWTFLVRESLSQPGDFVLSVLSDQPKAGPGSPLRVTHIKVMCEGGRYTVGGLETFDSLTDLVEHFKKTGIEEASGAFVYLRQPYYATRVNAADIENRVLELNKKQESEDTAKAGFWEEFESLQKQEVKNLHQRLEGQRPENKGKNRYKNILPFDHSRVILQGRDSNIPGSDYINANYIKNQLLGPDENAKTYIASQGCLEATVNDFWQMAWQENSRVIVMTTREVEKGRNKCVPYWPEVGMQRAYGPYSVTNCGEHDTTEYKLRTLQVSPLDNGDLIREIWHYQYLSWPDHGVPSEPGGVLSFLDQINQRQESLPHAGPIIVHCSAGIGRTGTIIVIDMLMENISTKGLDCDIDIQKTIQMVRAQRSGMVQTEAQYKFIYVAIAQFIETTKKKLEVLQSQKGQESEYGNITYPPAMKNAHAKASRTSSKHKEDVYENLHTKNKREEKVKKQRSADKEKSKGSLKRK
T4 sequence (P10586 whole entry, the tested form may be a part): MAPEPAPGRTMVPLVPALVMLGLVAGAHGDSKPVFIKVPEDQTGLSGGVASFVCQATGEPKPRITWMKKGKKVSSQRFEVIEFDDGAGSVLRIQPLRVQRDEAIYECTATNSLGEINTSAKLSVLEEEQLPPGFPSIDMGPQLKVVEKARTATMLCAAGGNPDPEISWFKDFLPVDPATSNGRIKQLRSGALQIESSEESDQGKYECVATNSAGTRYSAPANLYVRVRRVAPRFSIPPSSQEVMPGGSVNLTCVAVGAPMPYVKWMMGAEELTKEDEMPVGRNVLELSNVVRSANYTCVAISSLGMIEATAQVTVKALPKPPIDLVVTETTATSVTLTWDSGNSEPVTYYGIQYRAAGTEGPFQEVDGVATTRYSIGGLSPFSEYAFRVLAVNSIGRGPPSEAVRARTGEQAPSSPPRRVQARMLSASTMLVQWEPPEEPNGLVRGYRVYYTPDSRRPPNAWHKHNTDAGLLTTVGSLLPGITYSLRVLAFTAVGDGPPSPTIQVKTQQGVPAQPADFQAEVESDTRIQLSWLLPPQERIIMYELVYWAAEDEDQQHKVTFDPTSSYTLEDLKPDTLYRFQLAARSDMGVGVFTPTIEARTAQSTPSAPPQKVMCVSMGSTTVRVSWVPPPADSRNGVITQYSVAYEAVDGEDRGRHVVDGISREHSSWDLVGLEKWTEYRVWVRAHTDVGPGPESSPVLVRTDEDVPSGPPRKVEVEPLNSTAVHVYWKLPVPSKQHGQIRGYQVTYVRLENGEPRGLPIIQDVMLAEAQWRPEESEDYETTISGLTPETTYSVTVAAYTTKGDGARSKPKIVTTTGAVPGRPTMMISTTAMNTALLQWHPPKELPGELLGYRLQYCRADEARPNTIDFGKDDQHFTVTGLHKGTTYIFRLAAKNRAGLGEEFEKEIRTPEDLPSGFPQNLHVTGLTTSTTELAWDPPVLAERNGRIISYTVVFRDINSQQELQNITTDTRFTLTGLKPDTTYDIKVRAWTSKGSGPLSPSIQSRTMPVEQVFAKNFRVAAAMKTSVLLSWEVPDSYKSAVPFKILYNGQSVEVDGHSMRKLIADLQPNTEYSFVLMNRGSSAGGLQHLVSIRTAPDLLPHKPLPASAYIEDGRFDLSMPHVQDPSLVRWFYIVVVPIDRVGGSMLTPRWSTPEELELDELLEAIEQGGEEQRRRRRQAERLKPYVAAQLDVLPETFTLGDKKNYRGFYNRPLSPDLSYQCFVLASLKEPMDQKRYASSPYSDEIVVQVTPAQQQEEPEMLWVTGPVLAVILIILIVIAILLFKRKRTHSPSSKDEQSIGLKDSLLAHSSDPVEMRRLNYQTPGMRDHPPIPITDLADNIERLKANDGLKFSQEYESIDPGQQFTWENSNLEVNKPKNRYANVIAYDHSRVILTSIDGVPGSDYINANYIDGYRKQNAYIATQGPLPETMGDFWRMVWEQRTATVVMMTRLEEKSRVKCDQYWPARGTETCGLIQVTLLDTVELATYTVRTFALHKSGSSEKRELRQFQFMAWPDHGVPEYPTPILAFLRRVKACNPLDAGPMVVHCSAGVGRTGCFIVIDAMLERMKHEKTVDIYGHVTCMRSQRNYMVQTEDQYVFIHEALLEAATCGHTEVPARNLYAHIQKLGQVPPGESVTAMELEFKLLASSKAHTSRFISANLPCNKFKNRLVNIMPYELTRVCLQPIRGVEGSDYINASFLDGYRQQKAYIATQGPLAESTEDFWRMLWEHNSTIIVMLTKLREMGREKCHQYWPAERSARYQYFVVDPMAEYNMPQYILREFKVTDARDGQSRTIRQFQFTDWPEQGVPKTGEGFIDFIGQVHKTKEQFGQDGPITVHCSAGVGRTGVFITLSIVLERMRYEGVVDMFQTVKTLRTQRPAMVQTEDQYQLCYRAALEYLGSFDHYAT

What is called IC50 is the point on the concentration scale where inhibition reaches its midpoint. The inhibition is the percentage by which the read-out fell short of the control. `CCCNC(=O)c1cc(NC(=O)NCc2cc(OCC)c(NS(C)(=O)=O)cc2OCC)ccc1OCC`: the figures for the IC50 in assay [1], in assay [3] and in [5] were 2020 nM, 184 nM and 8630 nM, respectively. Besides, the inhibition in [2] and in [4] was less than 50% throughout. Also, the Ratio IC50 in the assay listed under Homo sapiens was found to be 10.9.
Consider `CCOc1cc(NS(C)(=O)=O)c(OCC)cc1CNC(=O)Nc1ccc(OCC)c(C(=O)Nc2ccc(OC)c(OC)c2)c1`, for which the half-inhibitory concentration (IC50) in [1] amounted to 390 nM; in assay [6], 1590 nM; in assay [3] it was 66.2 nM; in assay [7], 7340 nM; in [5], 850 nM. In addition, the Activity in the assay on L6 [8] is recorded as 6.6%; in the assay with L6 [9], 25.8%; in the assay on L6 [10] it was 18.7%. Further, the Ratio IC50 in the assay listed under Homo sapiens came out at 5.9.
Take `CCOc1cc(NS(C)(=O)=O)c(OCC)cc1CNC(=O)Nc1ccc(OCC)c(C(=O)Nc2cccc(OC)c2)c1`: the IC50 in assay [3] amounted to 981 nM.
Consider `CCCCOc1ccc(NC(=O)NCc2cc(OCC)c(NS(C)(=O)=O)cc2OCC)cc1C(=O)OC`, for which the IC50 in assay [3] came out at 711 nM.
In the case of `CCOc1cc(NS(C)(=O)=O)c(OCC)cc1CNC(=O)Nc1ccc(OCC)c(C(=O)OC)c1`, the IC50 worked out at 670 nM in assay [1]; 910 nM in [6]; 18.6 nM in [3]; 5360 nM in assay [7]; 1090 nM in [5]. Besides, the Activity with L6 [8] was found to be 16.2%; in the assay on L6 [9] it was 22.9%; in the assay with L6 [10], 22.4%. For the same compound, the Ratio IC50 in the assay listed under Homo sapiens was 36.
As for `CCOc1cc(NS(C)(=O)=O)c(OCC)cc1CNC(=O)Nc1ccc(OCC)c(C(=O)NC)c1`, the inhibition in assay [11], in [2] and in [4] was less than 50% each time. Besides, the values for the IC50 in assay [1] and in [3] were 7620 nM and 166 nM, respectively. The Ratio IC50 in the assay filed under Homo sapiens is 45.9.
As for `CCOc1cc(NS(C)(=O)=O)c(OCC)cc1CNC(=O)Nc1ccc(OCC)c(C(=O)Nc2ccc(C)cc2)c1`, the half-inhibitory concentration (IC50) was 870 nM in assay [1], 209 nM in [3], 6950 nM in [7] and 2940 nM in assay [5]. The compound also displayed an inhibition in assay [2] of less than 50%. In the assay filed under Homo sapiens, the Ratio IC50 worked out at 4.1.
Consider `CCCOc1ccc(NC(=O)NCc2cc(OCC)c(NS(C)(=O)=O)cc2OCC)cc1C(=O)OC`, for which the IC50 in assay [1] was 1180 nM; in assay [6] it was 7760 nM; in assay [3] it was 68.2 nM; in [5] it was 3450 nM. The inhibition in [4] is less than 50%. The Ratio IC50 in the assay filed under Homo sapiens is 17.3.
`CCNC(=O)c1cc(NC(=O)NCc2cc(OCC)c(NS(C)(=O)=O)cc2OCC)ccc1OCC`: the IC50 in assay [3] was 169 nM.
`CCOc1cc(NS(C)(=O)=O)c(OCC)cc1CNC(=O)Nc1ccc(OCC)c(C(=O)Nc2ccccc2)c1`: the inhibition in [12] is less than 50%.
Turning to `CCOc1cc(NS(C)(=O)=O)c(OCC)cc1CNC(=O)Nc1ccc(OCC)c(C(=O)Nc2ccc(OC)cc2)c1`, the inhibition in assay [12] was less than 50%.
